Values after ≈ are worked out from the molar mass of the structure shown.
Tests used:
[1] = test system: HUVEC; test: Selectivity ratio of IC50 for human HCT116 cells to IC50 for HUVEC cells
[2] = test system: HUVEC; test: Antiangiogenic activity in HUVEC assessed as inhibition of VEGF-induced cell proliferation after 4 days; assay type: functional, cell-based; conditions: Homo sapiens, 96 h
Procedure, shortened: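 HUVECs maintained in RPMI1640 with 10% FCS, 50 μg/mL heparin and ECGS, then seeded at 3000 cells/well in RPMI1640 with 5% FCS and 20 ng/mL VEGF, with compound at serially diluted concentrations. Incubated at 37 °C, 5% CO₂. Read-out is Cell Counting Kit-8, absorbance at 450 nm. Inhibition = (1−T/C)×100 against untreated control.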

[3] = test system: HCT-116; test: Antiproliferative activity against human HCT116 cells; assay type: cell-based
[4] = Clearance in mouse liver microsome at 5 uM after 60 mins by LC-MS/MS analysis; assay type: ADME; conditions: liver microsomes, read-out: CLH
Procedure, shortened: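 Test compound at 5 µM incubated with mouse liver microsomes, 1.0 mg protein/mL, in 50 mM potassium phosphate pH 7.4 at 37 °C. Started by adding NADPH generating system (glucose 6-phosphate 3.2 mM, β-NADP 2.6 mM, MgCl2 6.5 mM). Substrate depletion measured against internal standard. Intrinsic clearance is the first-order decay constant normalized to protein.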

[5] = Solubility of the compound in fasted state simulated intestinal fluid at 10 mM after 2 hrs by HPLC-UV analysis; assay type: physicochemical
Procedure, shortened: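 Triplicate samples made from 10 mM DMSO stocks. DMSO evaporated (1 h), residue dissolved in FaSSIF and shaken 2 h. Solutions filtered, filtrate analysed by UV or HPLC-UV against a four-point calibration curve from the stocks. Result in µg/mL.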

[6] = test system: Calu-6; test: Antitumor activity against human Calu6 cells xenografted in BALB/c mouse assessed as tumor growth inhibition at 600 mg/kg, po for 11 days relative to control; assay type: functional; conditions: Calu-6, 264 h, read-out: TGI
Procedure, shortened: (§1)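 Calu-6 cells in Hanks' balanced salt solution implanted s.c. in the flank of female Balb/c nude mice, 5.0×10⁶ per mouse. Oral dosing once daily for 11 days, starting at tumor volume 150 mm³. Volume = 1/2 × long × short². Tumor growth inhibition taken from change in volume of the treated group against change in controls.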

[7] = test system: Calu-6; test: Antiangiogenic activity in human Calu6 cells xenografted in BALB/c mouse assessed as microvessel density reduction at 300 mg/kg, po after 11 days by immunohistochemical staining method; assay type: functional; set-up: scale not given: the % may be the effect or the level left
Procedure, shortened: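 Female Balb/c nude mice given Calu-6 cells s.c. in the flank, 5.0×10⁶ cells per mouse. Dosing was oral, once daily for 11 days, starting once tumors reached 150 mm³. Tumors taken 24 h after the last dose and frozen-sectioned from the mid-portion. Vessels stained with anti-mouse CD31 and counted by image analysis. Density decrease expressed against control.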

[8] = molecular target: Vascular endothelial growth factor receptor 2 (Homo sapiens, UniProt P35968); test: Inhibition of VEGFR2
[9] = test system: Calu-6; test: Antitumor activity against human Calu6 cells xenografted in BALB/c mouse assessed as tumor growth inhibition at 300 mg/kg, po for 11 days relative to control; assay type: functional; conditions: Calu-6, 264 h, read-out: TGI; procedure, shortened: as §1
[10] = Lipophilicity, log D of the compound at pH 7; assay type: physicochemical; conditions: buffer

Chain of Vascular endothelial growth factor receptor 2 (P35968 whole entry): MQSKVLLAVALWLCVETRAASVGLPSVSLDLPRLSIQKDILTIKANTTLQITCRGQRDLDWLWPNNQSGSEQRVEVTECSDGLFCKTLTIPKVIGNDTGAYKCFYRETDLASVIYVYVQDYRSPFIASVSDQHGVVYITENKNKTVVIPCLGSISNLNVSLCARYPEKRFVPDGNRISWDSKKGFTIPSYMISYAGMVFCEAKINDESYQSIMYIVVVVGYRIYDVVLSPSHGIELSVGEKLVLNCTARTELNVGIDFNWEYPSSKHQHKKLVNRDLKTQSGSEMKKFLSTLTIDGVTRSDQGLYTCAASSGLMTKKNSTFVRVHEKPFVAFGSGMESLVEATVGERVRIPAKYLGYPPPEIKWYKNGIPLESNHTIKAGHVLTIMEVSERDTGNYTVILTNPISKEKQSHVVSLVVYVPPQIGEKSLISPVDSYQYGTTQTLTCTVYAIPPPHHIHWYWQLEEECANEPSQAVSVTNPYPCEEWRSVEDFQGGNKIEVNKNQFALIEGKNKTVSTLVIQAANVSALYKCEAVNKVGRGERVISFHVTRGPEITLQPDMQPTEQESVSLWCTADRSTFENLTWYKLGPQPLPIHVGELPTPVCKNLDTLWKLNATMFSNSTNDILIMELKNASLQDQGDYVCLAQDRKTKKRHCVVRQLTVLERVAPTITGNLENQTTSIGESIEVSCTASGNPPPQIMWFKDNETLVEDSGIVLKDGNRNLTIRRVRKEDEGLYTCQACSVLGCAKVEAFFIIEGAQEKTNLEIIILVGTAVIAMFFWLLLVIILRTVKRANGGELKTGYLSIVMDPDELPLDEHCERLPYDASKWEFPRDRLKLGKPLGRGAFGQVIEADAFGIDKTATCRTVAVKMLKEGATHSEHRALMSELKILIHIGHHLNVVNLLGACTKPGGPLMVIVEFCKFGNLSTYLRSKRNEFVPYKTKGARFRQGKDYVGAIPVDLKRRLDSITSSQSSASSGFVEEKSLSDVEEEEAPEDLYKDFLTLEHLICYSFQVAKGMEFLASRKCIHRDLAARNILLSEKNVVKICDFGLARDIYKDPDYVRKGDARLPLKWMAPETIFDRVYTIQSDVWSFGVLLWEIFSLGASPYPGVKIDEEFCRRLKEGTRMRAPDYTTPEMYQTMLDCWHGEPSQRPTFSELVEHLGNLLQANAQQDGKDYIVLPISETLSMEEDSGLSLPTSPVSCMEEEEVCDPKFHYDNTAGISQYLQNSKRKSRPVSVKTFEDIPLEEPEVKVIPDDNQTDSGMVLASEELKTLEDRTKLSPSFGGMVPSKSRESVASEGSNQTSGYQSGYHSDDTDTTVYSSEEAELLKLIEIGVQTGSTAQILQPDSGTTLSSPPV

Row | Compound | Ratio IC50 [1] | IC50 [2] | IC50 [3] | microsomal CLint at 5 µM [4] | other results
1 | COC(=O)c1ccc(OC)c(COc2ccc(Cl)c(C)c2)c1 | 10 | 2.3 µM | 23 µM |  | 
2 | COc1ccc(C(N)=O)cc1/C=C/c1ccc(C(F)(F)F)cc1 | 40 | 0.88 µM | 35 µM |  | 
3 | COc1ccc(C(N)=O)cc1/C=C/c1ccc(C(C)(C)C)cc1 | 54 | 0.37 µM | 20 µM |  | 
4 | COc1ccccc1/C=C/c1cc(C(N)=O)ccc1OC | >8.8 | 5.7 µM | > 50 µM |  | 
5 | COc1ccc(C(N)=O)cc1/C=C/c1cccc(F)c1 | >6 | 8.3 µM | > 50 µM |  | 
6 | COc1ccc(C(N)=O)cc1C(=O)Nc1ccc(Cl)cc1 | >9 | 5.5 µM | > 50 µM | 16 µL/min/mg | solubility at 2 h, 10000 µM [5]: 5 µg/mL (≈ 16.4 µM)
7 | COc1ccc(C(N)=O)cc1/C=C/c1ccc(C)cc1 | 30 | 1.6 µM | 48 µM |  | 
8 | Cc1cc(OCc2cccc(C#N)c2)ccc1Cl | 4.1 | 11 µM | 45 µM |  | 
9 | NC(=O)c1ccc(OCCOCCO)c(/C=C/c2ccc(Cl)cc2)c1 |  | 11 µM | 38 µM | 247 µL/min/mg | solubility at 2 h, 10000 µM [5]: 74 µg/mL (≈ 205 µM)
10 | CCOc1ccc(C(N)=O)cc1/C=C/c1ccc(Cl)cc1 | 8.9 | 0.19 µM | 1.7 µM | 123 µL/min/mg | solubility at 2 h, 10000 µM [5]: 10 µg/mL (≈ 33.1 µM)
11 | COc1ccc(C(N)=O)cc1/C=C/c1ccc(Br)cc1 | 39 | 0.56 µM | 22 µM |  | 
12 | CCc1ccc(OC)c(COc2ccc(Cl)c(C)c2)c1 | 1.1 | 40 µM | 43 µM |  | 
13 | COc1ccc(C(N)=O)cc1/C=C/c1cccc(C)c1 | 5.9 | 3.9 µM | 23 µM |  | 
14 | COc1ccc(C(N)=O)cc1/C=C/c1ccc(Cl)c(Cl)c1 | 20 | 0.56 µM | 11 µM |  | 
15 | COc1ccc(C(=O)NC(CO)CO)cc1/C=C/c1ccc(Cl)cc1 | 9.3 | 1.5 µM | 14 µM | 8 µL/min/mg | solubility at 2 h, 10000 µM [5]: 251 µg/mL (≈ 694 µM)
16 | COc1ccc(C(N)=O)cc1/C=C/c1ccccc1C | 4.8 | 2.3 µM | 11 µM |  | 
17 | COc1ccc(C(N)=O)cc1/C=C/c1ccccc1 | 15 | 2.4 µM | 36 µM |  | 
18 | COc1ccc(C(N)=O)cc1/C=C/c1ccc(Cl)cc1Cl | >19 | 2.6 µM | > 50 µM |  | 
19 | COc1ccc(C(N)=O)cc1COc1ccc(Cl)cc1 | >75 | 0.66 µM | > 50 µM | 97 µL/min/mg | inhibition in vivo at 600 mg/kg [6]: 62%; Activity ([7]; dose 600 mg/kg, in the assay text read “600 mg/kg” for “300 mg/kg”): 27%; IC50 [8]: > 50 µM
20 | COc1ccc(C(=O)NCC(O)CO)cc1/C=C/c1ccc(Cl)cc1 (configuration not stated) |  | 0.4 µM | 12 µM | 10 µL/min/mg | solubility at 2 h, 10000 µM [5]: 317 µg/mL (≈ 876 µM)
21 | COc1ccc(/C=C/c2cc(C(N)=O)ccc2OC)cc1 | 2.2 | 8.8 µM | 19 µM |  | 
22 | COc1ccc(C(N)=O)cc1/C=C/c1ccc(F)cc1 | 11 | 2.1 µM | 24 µM |  | 
23 | COc1ccc(C(N)=O)cc1/C=C/c1ccc(Cl)cc1 | 82 | 0.087 µM | 7.1 µM | 110 µL/min/mg | Activity ([7]; dose 300 mg/kg): 60%; inhibition in vivo at 300 mg/kg [9]: 71%; solubility at 2 h, 10000 µM [5]: 16 µg/mL (≈ 55.6 µM); logD [10]: 4; IC50 [8]: > 50 µM
